Assay results from ChEMBL document CHEMBL4118021, “Studies of TAK1-centered polypharmacology with novel covalent TAK1 inhibitors” (Bioorg Med Chem, 2017).
The source made the active and inactive calls. The calls are words filed in the database; no cut-off is given here.

Key:
[1] = biological target: T1, Serine/threonine-protein kinase D2 (Homo sapiens) (UniProt Q9BZL6); assay: Inhibition of human PRKD2 (519 to 838 residues) expressed in bacterial expression system assessed as enzyme activity at 10 uM by KINOMEScan assay relative to control; design: scale not given: the % may be the effect or the level left
T1 sequence (whole entry): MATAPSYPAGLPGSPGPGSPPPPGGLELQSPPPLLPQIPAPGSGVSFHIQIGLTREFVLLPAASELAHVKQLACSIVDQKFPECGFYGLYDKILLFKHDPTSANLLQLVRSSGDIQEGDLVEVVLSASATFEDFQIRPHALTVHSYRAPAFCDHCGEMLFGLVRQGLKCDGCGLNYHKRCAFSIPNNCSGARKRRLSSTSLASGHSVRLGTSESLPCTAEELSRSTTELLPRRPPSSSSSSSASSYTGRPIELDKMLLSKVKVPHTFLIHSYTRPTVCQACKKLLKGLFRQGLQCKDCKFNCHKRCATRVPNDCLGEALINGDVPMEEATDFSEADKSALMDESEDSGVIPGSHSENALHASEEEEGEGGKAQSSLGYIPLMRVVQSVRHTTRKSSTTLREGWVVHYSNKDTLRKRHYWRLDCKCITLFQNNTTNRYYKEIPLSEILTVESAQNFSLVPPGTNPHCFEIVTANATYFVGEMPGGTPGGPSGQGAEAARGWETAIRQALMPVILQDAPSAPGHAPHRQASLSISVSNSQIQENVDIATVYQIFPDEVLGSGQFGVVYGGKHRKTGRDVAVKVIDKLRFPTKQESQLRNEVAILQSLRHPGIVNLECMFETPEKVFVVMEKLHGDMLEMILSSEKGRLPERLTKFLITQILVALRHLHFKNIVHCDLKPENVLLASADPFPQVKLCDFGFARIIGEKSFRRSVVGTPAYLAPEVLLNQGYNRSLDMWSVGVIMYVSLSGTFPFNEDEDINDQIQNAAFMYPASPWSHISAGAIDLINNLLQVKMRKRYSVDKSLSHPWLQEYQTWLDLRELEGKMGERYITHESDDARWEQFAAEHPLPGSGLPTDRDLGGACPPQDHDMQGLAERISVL
How it was run: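 In vitro ATP-site competition binding assay across a panel of 456 kinases, with compound tested at 1 and 10 μM.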

[2] = biological target: Serine/threonine-protein kinase Nek8 (Homo sapiens) (UniProt Q86SG6); assay: Inhibition of NEK8 in human SKCO1 cells at 1 uM after 4 hrs using biotin labeled DLKTQNILLDK probe by mass-spectrometric analysis relative to control; format: cell-based
[3] = biological target: Mitogen-activated protein kinase kinase kinase 20 (Homo sapiens) (UniProt Q9NYL2); assay: Binding affinity to ZAK in human NCI-H358 cells at 1 uM by mass spectrometry based pull down assay; format: cell-based
[4] = biological target: Membrane-associated progesterone receptor component 1 (Homo sapiens) (UniProt O00264); assay: Binding affinity to PGRMC1 in human NCI-H23 cells at 1 uM by mass spectrometry based pull down assay; format: cell-based
[5] = biological target: Inter-alpha-trypsin inhibitor heavy chain H2 (Homo sapiens) (UniProt P19823); assay: Binding affinity to ITIH2 in human NCI-H358 cells at 1 uM by mass spectrometry based pull down assay; format: cell-based
[6] = biological target: HCLS1-associated protein X-1 (Homo sapiens) (UniProt O00165); assay: Binding affinity to HAX1 in human NCI-H23 cells at 1 uM by mass spectrometry based pull down assay; format: cell-based
[7] = biological target: Delta-1-pyrroline-5-carboxylate synthase (Homo sapiens) (UniProt P54886); assay: Binding affinity to ALDH18A1 in human NCI-H358 cells at 1 uM by mass spectrometry based pull down assay; format: cell-based
How it was run: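 NCI-H23 or NCI-H358 cells were grown and lysed. Lysates were incubated overnight at 4 °C with 1 μM biotinylated covalent probe or DMSO, then pulled down on streptavidin beads. Proteins were run on polyacrylamide gels and stained with Coomassie. Bands were excised, digested and identified by mass spectrometry.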

[8] = biological target: 80S Ribosome (Homo sapiens) (UniProt P08865+P42677+P62753+P15880+P23396+P61247+P62701+P22090+P46782+P62081+P62241+P46781+P46783+P62280+P25398+P62277+P62263+P62841+P62244+P62249+P08708+P62269+P39019+P60866+P63220+P62266+P62847+P62851+P62854+P62979+P62857+P62273+P62861+P39023+P36578+P46777+Q02878+P18124+P62424+P62917+P32969+P27635+P62906+P62913+P30050+P26373+P40429+P50914+P61313+P18621+Q07020+Q02543+P84098+P46778+P35268+P62829+P62750+P83731+P61254+P61353+P46776+P46779+P47914+P62888+P62899+P62910+P49207+P42766+P18077+Q9Y3U8+P83881+P61927+P61513+P63173+P62891+P62945+P05388+P05386); assay: Binding affinity to RPL17 in human NCI-H23 cells at 1 uM by mass spectrometry based pull down assay; format: cell-based
[9] = biological target: Thioredoxin-related transmembrane protein 1 (Homo sapiens) (UniProt Q9H3N1); assay: Binding affinity to TMX1 in human NCI-H23 cells at 1 uM by mass spectrometry based pull down assay; format: cell-based
[10] = biological target: Eukaryotic translation initiation factor 3 subunit I (Homo sapiens) (UniProt Q13347); assay: Binding affinity to EIF3I in human NCI-H23 cells at 1 uM by mass spectrometry based pull down assay; format: cell-based
[11] = biological target: T2, Dual specificity mitogen-activated protein kinase kinase 5 (Homo sapiens) (UniProt Q13163); assay: Binding affinity to MAP2K5 in human NCI-H23 cells at 1 uM by mass spectrometry based pull down assay; format: cell-based
T2 sequence (whole entry): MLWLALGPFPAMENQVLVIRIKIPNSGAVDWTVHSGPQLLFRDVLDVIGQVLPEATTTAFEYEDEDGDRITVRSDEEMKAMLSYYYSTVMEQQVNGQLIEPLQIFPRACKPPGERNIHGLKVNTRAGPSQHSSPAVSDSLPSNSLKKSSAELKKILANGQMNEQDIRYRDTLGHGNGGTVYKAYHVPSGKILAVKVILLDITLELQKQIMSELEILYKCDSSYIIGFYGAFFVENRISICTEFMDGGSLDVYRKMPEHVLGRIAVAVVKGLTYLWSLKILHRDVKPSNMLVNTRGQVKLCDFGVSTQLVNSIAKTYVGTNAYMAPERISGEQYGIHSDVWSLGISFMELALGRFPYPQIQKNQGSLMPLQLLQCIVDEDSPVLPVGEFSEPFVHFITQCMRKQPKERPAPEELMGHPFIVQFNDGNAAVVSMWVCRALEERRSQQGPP

[12] = biological target: Nuclear receptor-binding factor 2 (Homo sapiens) (UniProt Q96F24); assay: Binding affinity to NRBF2 in human NCI-H23 cells at 1 uM by mass spectrometry based pull down assay; format: cell-based
[13] = biological target: LIM domain kinase 1 (Homo sapiens) (UniProt P53667); assay: Binding affinity to LIMK1 in human NCI-H358 cells at 1 uM by mass spectrometry based pull down assay; format: cell-based
Sequence of LIM domain kinase 1 (Homo sapiens) (P53667 whole entry, looked up, the tested form may be a part): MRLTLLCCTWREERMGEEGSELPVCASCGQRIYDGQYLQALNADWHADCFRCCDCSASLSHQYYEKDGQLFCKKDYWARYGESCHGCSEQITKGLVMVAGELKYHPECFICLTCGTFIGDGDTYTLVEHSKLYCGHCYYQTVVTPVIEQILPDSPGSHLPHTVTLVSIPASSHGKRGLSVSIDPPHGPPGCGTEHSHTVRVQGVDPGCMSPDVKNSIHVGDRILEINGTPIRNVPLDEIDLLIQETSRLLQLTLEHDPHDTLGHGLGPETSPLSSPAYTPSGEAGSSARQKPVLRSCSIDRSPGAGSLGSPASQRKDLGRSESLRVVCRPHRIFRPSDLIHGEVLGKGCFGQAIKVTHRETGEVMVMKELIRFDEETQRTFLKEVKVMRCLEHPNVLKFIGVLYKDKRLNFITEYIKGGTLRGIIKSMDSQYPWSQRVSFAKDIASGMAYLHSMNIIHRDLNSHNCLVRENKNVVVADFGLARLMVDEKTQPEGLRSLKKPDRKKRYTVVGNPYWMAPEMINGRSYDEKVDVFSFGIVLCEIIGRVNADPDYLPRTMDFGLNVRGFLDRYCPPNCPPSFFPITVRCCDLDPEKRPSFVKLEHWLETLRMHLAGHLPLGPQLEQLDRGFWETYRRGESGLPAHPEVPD

Sequence of Eukaryotic translation initiation factor 3 subunit I (Homo sapiens) (Q13347 whole entry): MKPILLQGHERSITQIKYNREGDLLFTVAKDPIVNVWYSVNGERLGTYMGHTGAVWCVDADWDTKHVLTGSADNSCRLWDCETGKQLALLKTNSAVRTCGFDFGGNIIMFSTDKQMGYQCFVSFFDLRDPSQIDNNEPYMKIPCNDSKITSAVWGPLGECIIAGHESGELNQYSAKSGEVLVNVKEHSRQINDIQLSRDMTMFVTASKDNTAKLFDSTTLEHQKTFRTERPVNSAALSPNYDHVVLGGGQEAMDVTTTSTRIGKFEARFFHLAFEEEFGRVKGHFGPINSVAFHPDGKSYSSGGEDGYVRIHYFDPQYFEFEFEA
Sequence of Inter-alpha-trypsin inhibitor heavy chain H2 (Homo sapiens) (P19823 whole entry): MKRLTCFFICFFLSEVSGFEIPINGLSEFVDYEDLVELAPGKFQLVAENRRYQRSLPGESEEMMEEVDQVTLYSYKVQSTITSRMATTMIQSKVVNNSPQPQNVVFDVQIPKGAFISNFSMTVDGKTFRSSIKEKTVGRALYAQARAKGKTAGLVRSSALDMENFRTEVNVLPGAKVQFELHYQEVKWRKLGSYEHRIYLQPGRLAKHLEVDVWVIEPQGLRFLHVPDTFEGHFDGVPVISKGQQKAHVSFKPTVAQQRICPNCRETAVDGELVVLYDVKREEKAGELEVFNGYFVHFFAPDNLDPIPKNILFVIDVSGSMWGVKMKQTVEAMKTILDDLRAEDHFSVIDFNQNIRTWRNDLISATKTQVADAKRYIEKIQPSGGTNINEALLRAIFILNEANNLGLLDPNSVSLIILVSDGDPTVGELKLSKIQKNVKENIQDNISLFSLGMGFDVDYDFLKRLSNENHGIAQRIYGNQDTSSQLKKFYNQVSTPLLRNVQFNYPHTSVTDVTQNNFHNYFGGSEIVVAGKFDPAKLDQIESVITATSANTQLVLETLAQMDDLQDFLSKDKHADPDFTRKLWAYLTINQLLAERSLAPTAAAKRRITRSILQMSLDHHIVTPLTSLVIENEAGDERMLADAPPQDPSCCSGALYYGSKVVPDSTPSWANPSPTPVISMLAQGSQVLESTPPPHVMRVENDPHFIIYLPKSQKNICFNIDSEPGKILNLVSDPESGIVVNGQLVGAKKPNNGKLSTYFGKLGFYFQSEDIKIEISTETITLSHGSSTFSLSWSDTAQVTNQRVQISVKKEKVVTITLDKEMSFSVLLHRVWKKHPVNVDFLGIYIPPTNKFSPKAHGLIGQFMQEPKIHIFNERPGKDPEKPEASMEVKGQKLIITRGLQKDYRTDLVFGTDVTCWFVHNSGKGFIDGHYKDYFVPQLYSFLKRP
Sequence of Thioredoxin-related transmembrane protein 1 (Homo sapiens) (Q9H3N1 whole entry): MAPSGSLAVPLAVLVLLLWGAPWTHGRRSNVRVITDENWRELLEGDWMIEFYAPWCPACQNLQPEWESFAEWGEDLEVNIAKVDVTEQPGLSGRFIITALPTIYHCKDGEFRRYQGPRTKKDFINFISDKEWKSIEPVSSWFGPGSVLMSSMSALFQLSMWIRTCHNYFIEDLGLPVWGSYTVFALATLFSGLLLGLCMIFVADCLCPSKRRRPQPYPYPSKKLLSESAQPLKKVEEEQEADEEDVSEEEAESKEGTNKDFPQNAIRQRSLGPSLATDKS
Sequence of Delta-1-pyrroline-5-carboxylate synthase (Homo sapiens) (P54886 whole entry): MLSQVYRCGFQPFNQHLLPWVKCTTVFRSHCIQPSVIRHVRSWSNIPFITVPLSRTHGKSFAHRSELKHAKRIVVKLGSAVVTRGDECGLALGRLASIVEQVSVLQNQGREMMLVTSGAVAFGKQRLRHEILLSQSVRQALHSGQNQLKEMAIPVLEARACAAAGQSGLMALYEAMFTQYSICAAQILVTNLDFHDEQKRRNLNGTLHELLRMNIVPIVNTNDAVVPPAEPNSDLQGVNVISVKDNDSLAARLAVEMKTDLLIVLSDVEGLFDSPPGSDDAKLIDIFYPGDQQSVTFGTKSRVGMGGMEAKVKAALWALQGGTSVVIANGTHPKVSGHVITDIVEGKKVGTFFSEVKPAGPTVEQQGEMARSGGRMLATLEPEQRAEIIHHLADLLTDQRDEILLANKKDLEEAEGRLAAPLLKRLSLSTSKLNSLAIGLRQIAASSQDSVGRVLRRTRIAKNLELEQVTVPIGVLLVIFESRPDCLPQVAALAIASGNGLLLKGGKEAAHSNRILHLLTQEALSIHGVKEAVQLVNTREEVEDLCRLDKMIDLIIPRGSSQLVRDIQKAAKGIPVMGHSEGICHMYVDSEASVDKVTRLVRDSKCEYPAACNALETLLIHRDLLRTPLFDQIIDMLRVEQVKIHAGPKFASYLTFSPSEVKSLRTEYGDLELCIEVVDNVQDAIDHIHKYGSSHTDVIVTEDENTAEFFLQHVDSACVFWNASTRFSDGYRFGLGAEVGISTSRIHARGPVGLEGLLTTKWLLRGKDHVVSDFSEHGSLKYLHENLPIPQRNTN
Sequence of Serine/threonine-protein kinase Nek8 (Homo sapiens) (Q86SG6 whole entry): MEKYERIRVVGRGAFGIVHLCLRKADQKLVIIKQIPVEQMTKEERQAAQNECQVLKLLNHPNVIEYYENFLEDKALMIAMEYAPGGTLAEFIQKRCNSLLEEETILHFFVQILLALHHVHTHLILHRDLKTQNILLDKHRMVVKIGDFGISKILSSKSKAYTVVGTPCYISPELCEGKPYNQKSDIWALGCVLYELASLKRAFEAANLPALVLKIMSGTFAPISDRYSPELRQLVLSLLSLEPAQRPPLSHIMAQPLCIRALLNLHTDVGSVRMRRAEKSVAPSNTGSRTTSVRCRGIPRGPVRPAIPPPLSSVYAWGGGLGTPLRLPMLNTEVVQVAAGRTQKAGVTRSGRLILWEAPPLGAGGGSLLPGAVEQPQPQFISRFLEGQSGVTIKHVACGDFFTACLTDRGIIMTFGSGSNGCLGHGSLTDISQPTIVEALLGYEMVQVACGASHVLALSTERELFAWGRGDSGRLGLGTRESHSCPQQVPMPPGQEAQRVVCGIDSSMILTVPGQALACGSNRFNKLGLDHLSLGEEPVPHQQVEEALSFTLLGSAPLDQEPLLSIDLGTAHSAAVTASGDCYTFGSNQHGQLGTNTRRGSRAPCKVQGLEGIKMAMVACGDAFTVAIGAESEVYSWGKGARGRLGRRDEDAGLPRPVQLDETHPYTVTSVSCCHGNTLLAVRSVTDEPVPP
Sequence of HCLS1-associated protein X-1 (Homo sapiens) (O00165 whole entry): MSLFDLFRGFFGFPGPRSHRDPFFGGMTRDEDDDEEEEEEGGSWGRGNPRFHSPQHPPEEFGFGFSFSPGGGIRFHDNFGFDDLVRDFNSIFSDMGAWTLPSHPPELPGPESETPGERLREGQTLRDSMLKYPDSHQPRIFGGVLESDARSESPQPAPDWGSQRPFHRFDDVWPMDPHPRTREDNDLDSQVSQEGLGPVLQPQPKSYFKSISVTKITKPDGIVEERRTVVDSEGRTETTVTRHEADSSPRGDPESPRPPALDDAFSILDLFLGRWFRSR
Sequence of Mitogen-activated protein kinase kinase kinase 20 (Homo sapiens) (Q9NYL2 2-800 limits assumed): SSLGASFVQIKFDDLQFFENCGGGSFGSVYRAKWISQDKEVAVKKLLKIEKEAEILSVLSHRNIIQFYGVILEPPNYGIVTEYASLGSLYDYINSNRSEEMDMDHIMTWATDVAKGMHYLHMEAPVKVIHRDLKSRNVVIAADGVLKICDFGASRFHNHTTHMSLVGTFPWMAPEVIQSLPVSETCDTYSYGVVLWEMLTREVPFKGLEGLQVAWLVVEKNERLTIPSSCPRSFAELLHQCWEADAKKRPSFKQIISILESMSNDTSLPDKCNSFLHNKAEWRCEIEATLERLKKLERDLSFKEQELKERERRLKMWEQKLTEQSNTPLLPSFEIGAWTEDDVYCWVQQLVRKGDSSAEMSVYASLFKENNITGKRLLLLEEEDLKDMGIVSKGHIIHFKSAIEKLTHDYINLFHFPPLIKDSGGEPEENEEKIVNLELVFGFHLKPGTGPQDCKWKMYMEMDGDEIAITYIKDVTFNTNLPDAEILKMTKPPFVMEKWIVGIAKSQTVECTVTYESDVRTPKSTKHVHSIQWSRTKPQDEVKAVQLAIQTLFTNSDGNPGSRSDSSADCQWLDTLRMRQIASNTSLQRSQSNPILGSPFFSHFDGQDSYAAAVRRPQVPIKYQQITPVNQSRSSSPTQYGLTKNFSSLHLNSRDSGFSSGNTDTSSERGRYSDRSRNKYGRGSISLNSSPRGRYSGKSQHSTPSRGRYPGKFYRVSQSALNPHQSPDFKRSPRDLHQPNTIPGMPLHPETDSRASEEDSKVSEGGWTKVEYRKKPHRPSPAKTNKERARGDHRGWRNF
Sequence of Membrane-associated progesterone receptor component 1 (Homo sapiens) (O00264 whole entry): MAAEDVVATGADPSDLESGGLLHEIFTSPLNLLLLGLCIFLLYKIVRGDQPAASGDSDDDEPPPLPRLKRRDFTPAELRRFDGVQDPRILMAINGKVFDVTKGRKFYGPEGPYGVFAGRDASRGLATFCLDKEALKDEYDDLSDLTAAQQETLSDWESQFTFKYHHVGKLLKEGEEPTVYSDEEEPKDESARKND

Structure (SMILES) | Activity [1] | inhibition [2] | Activity [3] | Activity [4] | Activity [5] | Activity [6] | Activity [7] | Activity [8] | Activity [9] | Activity [10] | Activity [11] | Activity [12] | Activity [13]
COc1cc(O)c2c(c1)/C=C/C[C@H](O)[C@H](O)C(=O)/C=C\C[C@H](C)OC2=O | 2.5% | -9.5% |  |  |  |  |  |  |  |  |  |  | 
C=CC(=O)Nc1ccccc1Nc1nc(Nc2ccc(N3CCN(CCOCCOCCOCCNC(=O)CCCC[C@@H]4SC[C@@H]5NC(=O)N[C@@H]54)CC3)cc2)ncc1Cl |  |  | Active | Active | Active | Active | Active | Active | Active | Active | Active | Active | Active
